Results from ChEMBL document CHEMBL1125391, “Syntheses and thymidylate synthase inhibitory activity of the poly-gamma-glutamyl conjugates of N-[5-[N-(3,4-dihydro-2-methyl-4-oxoquinazolin-6-ylmethyl)-N-methylamino ]-2-thenoyl]-L-glutamic acid (ICI D1694) and other quinazoline antifolates” (J Med Chem, 1992).

What was measured:
[1] = target: Thymidylate synthase (Mus musculus) (UniProt P07607); assay: Compound was evaluated for fold increase in Thymidylate synthase (TS) inhibition; assay type: functional
Thymidylate synthase [2] = target: T1, Thymidylate synthase (Mus musculus, UniProt P07607); assay: Inhibition of thymidylate synthase, partially purified from L1210 mouse leukemia cells overexpressing TS; assay type: cell-free; conditions: read-out: Ki app
Summary of the method: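 Enzyme partially purified from L1210 mouse leukemia cells that overproduce TS through TS gene amplification. Assayed by the previously described method with (±)-5,10-methylenetetrahydrofolic acid at 200 μM. Apparent Ki was calculated with the Goldstein equation for tight-binding inhibitors.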

Thymidylate synthase [3] = target: T1, Thymidylate synthase; assay: Compound was evaluated for inhibition of thymidylate synthase, partially purified from L1210 mouse leukemia cells that overproduce thymidylate synthase due to amplification of TS gene; conditions: read-out: Ki app

T1 sequence (P07607 whole entry): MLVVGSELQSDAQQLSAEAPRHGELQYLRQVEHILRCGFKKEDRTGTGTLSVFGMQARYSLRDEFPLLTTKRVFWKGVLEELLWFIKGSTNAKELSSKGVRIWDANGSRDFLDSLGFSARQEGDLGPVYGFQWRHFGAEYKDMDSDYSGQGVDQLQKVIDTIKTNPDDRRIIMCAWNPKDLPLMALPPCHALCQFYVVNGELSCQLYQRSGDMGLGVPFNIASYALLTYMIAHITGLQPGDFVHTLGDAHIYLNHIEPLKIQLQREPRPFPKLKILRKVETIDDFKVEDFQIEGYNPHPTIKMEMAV
Thymidylate synthase (Mus musculus), sequence (P07607 whole entry, looked up): as the sequence (P07607 whole entry) above

Row | Fold increase [1] | Ki (Thymidylate synthase [2]) [nM] | Ki (Thymidylate synthase [3]) [nM] | SMILES
1 | 89 | 4.69 |  | Cc1nc(O)c2cc(CN(C)c3ccc(C(=O)N[C@@H](CCC(=O)N[C@@H](CCC(=O)N[C@@H](CCC(=O)N[C@@H](CCC(=O)O)C(=O)O)C(=O)O)C(=O)O)C(=O)O)s3)ccc2n1
2 |  | 7.52 |  | Cc1nc2ccc(CN(C)c3ccc(C(=O)N[C@@H](CCC(=O)N[C@@H](CCC(=O)N[C@@H](CCC(=O)O)C(=O)O)C(=O)O)C(=O)O)s3)cc2c(=O)[nH]1
3 | 112 |  |  | Cc1nc(O)c2cc(CN(C)c3ccc(C(=O)N[C@@H](CCC(=O)N[C@@H](CCC(=O)N[C@@H](CCC(=O)N[C@@H](CCC(=O)N[C@@H](CCC(=O)N[C@@H](CCC(=O)O)C(=O)O)C(=O)O)C(=O)O)C(=O)O)C(=O)O)C(=O)O)s3)ccc2n1
4 | 56 |  |  | Cc1nc(O)c2cc(CN(C)c3ccc(C(=O)N[C@@H](CCC(=O)N[C@@H](CCC(=O)N[C@@H](CCC(=O)O)C(=O)O)C(=O)O)C(=O)O)s3)ccc2n1
5 |  | 3.79 |  | Cc1nc2ccc(CN(C)c3ccc(C(=O)N[C@@H](CCC(=O)N[C@@H](CCC(=O)N[C@@H](CCC(=O)N[C@@H](CCC(=O)N[C@@H](CCC(=O)O)C(=O)O)C(=O)O)C(=O)O)C(=O)O)C(=O)O)s3)cc2c(=O)[nH]1
6 | 110 |  |  | Cc1nc(O)c2cc(CN(C)c3ccc(C(=O)N[C@@H](CCC(=O)N[C@@H](CCC(=O)N[C@@H](CCC(=O)N[C@@H](CCC(=O)N[C@@H](CCC(=O)O)C(=O)O)C(=O)O)C(=O)O)C(=O)O)C(=O)O)s3)ccc2n1

The remaining lines, values behind:

Row | SMILES | Fold increase [1] | Ki (Thymidylate synthase [2]) [nM] | Ki (Thymidylate synthase [3]) [nM]
7 | Cc1nc2ccc(CN(C)c3ccc(C(=O)N[C@@H](CCC(=O)N[C@@H](CCC(=O)N[C@@H](CCC(=O)N[C@@H](CCC(=O)N[C@@H](CCC(=O)N[C@@H](CCC(=O)O)C(=O)O)C(=O)O)C(=O)O)C(=O)O)C(=O)O)C(=O)O)s3)cc2c(=O)[nH]1 |  | 3.7 | 
8 | C#CCN(Cc1ccc2nc(C)cc(Cl)c2c1)c1ccc(C(=O)N[C@@H](CCC(=O)N[C@@H](CCC(=O)N[C@@H](CCC(=O)O)C(=O)O)C(=O)O)C(=O)O)c(F)c1 | 64 | 1 | 
9 | Cc1nc2ccc(CN(C)c3ccc(C(=O)N[C@@H](CCC(=O)N[C@@H](CCC(=O)O)C(=O)O)C(=O)O)s3)cc2c(=O)[nH]1 |  | 24 | 
10 | C#CCN(Cc1ccc2nc(C)nc(O)c2c1)c1ccc(C(=O)N[C@@H](CCC(=O)N[C@@H](CCC(=O)O)C(=O)O)C(=O)O)c(F)c1 | 18 | 0.59 | 
11 | Cc1nc2ccc(CN(C)c3ccc(C(=O)N[C@@H](CCC(=O)O)C(=O)O)s3)cc2c(=O)[nH]1 [RALTITREXED] |  |  | 418
12 | Cc1nc(O)c2cc(CN(C)c3ccc(C(=O)N[C@@H](CCC(=O)N[C@@H](CCC(=O)O)C(=O)O)C(=O)O)s3)ccc2n1 | 17 |  | 
13 | C#CCN(Cc1ccc2nc(C)[nH]c(=O)c2c1)c1ccc(C(=O)N[C@@H](CCC(=O)O)C(=O)O)c(F)c1 |  | 10.4 | 
14 | C#CCN(Cc1ccc2nc(C)cc(Cl)c2c1)c1ccc(C(=O)N[C@@H](CCC(=O)O)C(=O)O)c(F)c1 |  | 63.7 | 
